Screening data deposited in PubChem by several laboratories.
Shown are actives, neighbours in structure and some others; about 1.6% of the full set was active somewhere.
HDAC3 inhib: human HDAC3 inhibition. recombinant HDAC3, fluorogenic peptide/trypsin coupled, fluorescence. actives 0.15% (n = 320,000). AID 2718. inhibition, % at 8.3 µM; in the data active = inhibition above about 26%, passing the limit was not always enough
LANA-H2B inh: blocks KSHV LANA binding to histone H2A/H2B. Q9QR71. cell-free LANA-H2A/H2B peptide, fluorescence polarization. inhibition, % (test concentration not listed). actives 0.6% (n = 320,000); in the data active = inhibition mostly above about 10%, no sharp cut-off; inactive = mostly below about 6.7%
Arr AP2 block: inhibitors of human beta-arrestin and AP2 interaction | AID 504490 | actives 0.31% (n = 340,000) | FITC-arrestin peptide / GST-AP2 beads, flow cytometry; AP2 beta2 appendage carries R879A mutation | inhibition, % at 10 µM;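 active = inhibition above a set limit, near 3 SD of compounds lacking own fluorescence, cut at about 54% in these data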;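 also: plate controls were DMSO wells for no effect and 5 µM unlabelled arrestin peptide for full effect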
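Material – GST-tagged AP2 beta2-adaptin appendage (R879A) on 4 µm glutathione beads · Probe or stimulus – fluorescein-tagged arrestin peptide at 50 nM final · Timing – 12 min plus 1 h, RT · Detection – bead flow cytometry, FITC channel · Read-out basis – inhibition as reduced fluorescein signal on beads, percent · Medium – PBS plus Tween 20 (0.05%) and BSA (0.1%)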
JMJD2C inh: human JMJD2C demethylase inhibition; inhibition, % at 2.35 µM; actives 0.069% (n = 330,000); GST-JMJD2C(1-420) H3K9me3 demethylation, DELFIA europium; Q9H3R0;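 active = more than half of a compound's replicate wells show inhibition beyond 50%, single wells judged on their own value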;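 also: signal counts dimethyl H3K9 product captured on neutravidin plate; 0% = median of DMSO wells and 100% = 0.3 times that DMSO median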
DSG3 Ab inh: blocks pemphigus antibody binding to human desmoglein-3; binding (percent of control), % at 10 µM; DSG3-coupled beads, scFv-anti-DSG3-GFP binding, flow cytometry; hits give low values; actives 0.48% (n = 310,000); AID 588358;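 active = binding more than 3 SD below its plate's average and above zero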;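 also: hits lower antibody fragment binding to DSG3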
T cell HTS: T cell immune modulation candidate; 2C CD8+ T cell-vesicle binding, flow cytometry; hits give low values; actives 0.068% (n = 330,000); response (vesicle binding), % at 7 µM;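 active = response, share of CD8 T cells binding vesicles, and their 90th percentile fluorescence all below set limits, cut at about 80% in these data, passing the limit was not always enough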;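 also: values below 100% mean blocked vesicle binding to the CD8+ T cells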
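Benchmarks: naked versus QL9-loaded vesicles / Assay system: purified 2C TCR transgenic mouse naive CD8+ T cells / Technique: high-throughput flow cytometry with anti-B7-1 and anti-CD8 staining / Timing: Cell–vesicle co-incubation 1.5 h at 37 °C, staining 20 min on ice / Read-out: percent CD8+ FL2 mean versus row control / Probe or stimulus: QL9-loaded Drosophila micro-vesicles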
* = called active by the depositor; i = inactive; ? = inconclusive; nt = not tested or not shown; + = active, no number.

SMILES	HDAC3 inhib	LANA-H2B inh	Arr AP2 block	JMJD2C inh	DSG3 Ab inh	T cell HTS
CCSc1ccccc1-c1nc(-c2ccncc2)no1	1	5	8	-1	70*	346
O=C(Cc1ccc2ccccc2c1)Nc1ccccc1Br	0	39*	16	1	87*	193
COc1ccc(-c2cc(C(=O)N3CCOCC3)c3cc(C)ccc3n2)cc1	-82	18*	0	-6	100	324
O=c1c2cc(C(F)(F)F)ccc2sn1-c1ccccc1	nt	nt	nt	nt	68*	nt
Cc1cc(-c2nn(-c3ccccc3F)cc2CN2CCC(O)CC2)c(C)s1	-3	34*	29	0	90	275
CC(C)(C)c1ccc(OCCCC(=O)NC2=NCCS2)cc1	-1	3	8	-8	-19*	313
CC(C)NC(=O)CSc1ccccc1C(=O)N1CCN(S(=O)(=O)/C=C/c2ccccc2)CC1	-2	17*	2	12	106	364
C=CC[C@H](CC(=O)N(CCO)Cc1ccccc1)C(=O)NC[C@H](OC(=O)[C@@H](CC=C)Cc1ccc(F)cc1)c1ccccc1	28*	0	-2	-61	103	224
CC1CC(C)CN(c2ncc3c(n2)CC(c2ccccc2)CC3=O)C1 (stereo not drawn)	4	-4	17	-6	72*	689
CCn1nc(NS(=O)(=O)c2ccc(NC(C)=O)cc2)c2cc3cc(C)ccc3nc21	-2	14	42	-17	97	388
O=C(CC1(CC2=NS(=O)(=O)c3ccccc3N2)CCCC1)NCCc1ccccc1	3	-5	6	-18	104	350
COc1ccccc1Nc1nc(-c2sc(N)nc2C)cs1	8	-1	15	-5	101	270
COc1ccc(N2CSC3=C(C#N)C(c4cc(OC)ccc4OC)CC(=O)N3C2)c(OC)c1 (stereo not drawn)	42*	-2	18	1	108	528
N#CC1=C(N)Oc2c(oc(CO)cc2=O)C1c1ccccc1[N+](=O)[O-] (stereo not drawn)	7	-1	10	-4	101	428
O=C(O)c1cc(-c2ccc3c(c2)OCO3)nc2ccc(Br)cc12	-2	-2	8	5	33*	420
O=C(CSc1nc2c(cnn2-c2cccc(Cl)c2)c(=O)[nH]1)NCCC1=CCCCC1	0	-2	3	2	106	764
O=C1CCCc2nc(N3CCN(C(=O)c4ccco4)CC3)ncc21	11	2	6	-2	nt	257
COC(=O)C1=C(C)C(c2ccc(OC)cc2OC)NC(=O)N1 (stereo not drawn)	-3	-1	6	3	103	152
O=C(Nc1ccccc1C(=O)N/N=C/c1ccco1)c1ccc(Cl)cc1	7	+	-1	-3	99	171
CCOC(=O)C(=O)c1csc(NC(=O)COc2ccc(N(C)S(=O)(=O)c3ccc(F)cc3)cc2)n1	-3	-2	-4	1	73*	234
CC(=O)Nc1ccc(OCC(=O)c2ccc(C)cc2C)cc1	1	1	1	-1	106	171
CC1CCc2onc(C(=O)NCc3ccco3)c2C1 (stereo not drawn)	2	+	-3	3	nt	107
COc1ccc(-c2nc(CS(=O)CC(=O)NC3CCCC3)c(C)o2)cc1OC (stereo not drawn)	-3	-9	32	1	101	981
COc1ccc(C2=Nn3c(nnc3-c3ccccc3Cl)SC2)cc1OC1CCOC1 (stereo not drawn)	-2	4	5	0	74*	313
O=C(NC1CCCC1)c1cc2nc(-c3ccco3)cc(C(F)(F)F)n2n1	6	1	13	5	113	183
Cc1cc(SCC(=O)OCC(=O)N2CCN(C(=O)c3ccco3)CC2)c(C)cc1Br	6	-6	23	?	100	269
COc1ccc(NC(=O)C2OC3OC(C)(C)OC3C3OC(C)(C)OC23)cc1 (stereo not drawn)	0	27*	14	43	nt	388
COc1ccc(CN2C(=O)C(CC(=O)NCCN3CCOCC3)CC(C(=O)N3CCOCC3)=C2C)cc1 (stereo not drawn)	nt	nt	nt	nt	100	nt
